Only some compounds are listed: those with a hit (about 2.3% of all), similar ones and a draw of the others.
DDE Tn7 FP inh = disrupts Tn7 cyclic peptide binding to fibrin D-Dimer-E complex; inhibition, % at 8.3 µM; 370,000 compounds, 0.13% hits; P02675; FP displacement of FITC-Tn7 peptide from fibrin DD(E); 0% = median of compound wells per plate; AID 720508;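 active = inhibition above the mean of compounds falling within the control limits plus 3 SD of them, cut at about 14% in these data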;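 note: 0% = plate median of compound wells and 100% = 10 µM Aha-Tn7 peptide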
Target sequence (P02675 whole entry, looked up): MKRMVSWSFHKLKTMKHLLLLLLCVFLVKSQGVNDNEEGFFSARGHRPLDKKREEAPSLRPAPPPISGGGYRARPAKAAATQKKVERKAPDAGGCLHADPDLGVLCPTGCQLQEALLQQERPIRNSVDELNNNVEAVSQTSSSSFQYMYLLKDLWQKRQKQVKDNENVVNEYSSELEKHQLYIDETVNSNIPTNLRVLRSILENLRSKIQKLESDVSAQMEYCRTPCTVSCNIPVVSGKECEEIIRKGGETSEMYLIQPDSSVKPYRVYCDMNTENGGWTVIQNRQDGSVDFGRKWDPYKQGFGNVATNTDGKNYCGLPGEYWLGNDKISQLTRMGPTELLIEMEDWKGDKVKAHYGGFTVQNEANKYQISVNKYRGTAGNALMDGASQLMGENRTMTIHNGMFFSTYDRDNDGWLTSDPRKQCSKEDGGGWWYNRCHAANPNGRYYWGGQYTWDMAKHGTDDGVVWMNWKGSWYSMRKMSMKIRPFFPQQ
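Assay system: Fibrin-DD(E) protein isolated from polymerized human fibrin clots; read-out basis: percent inhibition; medium: Tris/NaCl/CaCl2 buffer, pH 7.8; signal: FP measurement; incubation: 10 min plus 3 h, room temperature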
PLC-beta3 inh = PLC-beta3 (human) inhibition, primary screen; Q01970; 370,000 compounds, 0.18% hits; Purified PLC-beta3, fluorogenic substrate, fluorescence; inhibition, % at 12.2 µM; in the data active = inhibition above about 11%;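 note: 0% = median of compound wells on plate and 100% = full blocker control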
ADAM10 inh = inhibits human ADAM10. O14672. recombinant ADAM10, EDANS/DABCYL FRET peptide cleavage, 3 h. inhibition, % at 7 µM. 370,000 compounds, 0.62% hits;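 active = inhibition above a per-campaign cutoff equal to the mean of compounds falling between control-based bounds plus 3 SD, cut at about 20% in these data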;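 note: 0% = DMSO wells while the 100% control is not disclosed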
ADAM17 inh = inhibitors of human ADAM17 | P78536 | recombinant ADAM17, EDANS/DABCYL FRET peptide cleavage | inhibition, % at 6.95 µM | 370,000 compounds, 0.83% hits | AID 720648;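 active = inhibition above the mean of compounds lying between control limits plus 3 SD, set per campaign, cut at about 8.5% in these data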;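 note: 0% = DMSO-only wells as the low control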
Tn6 DDE FP = inhibitors of Tn6 peptide binding to human fibrin DD(E). Fibrin DD(E) TRITC-Tn6 fluorescence polarization displacement. 370,000 compounds, 0.21% hits. inhibition, % at 8.3 µM. P02675;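 active = inhibition above a per-campaign cutoff: mean of compounds within control limits plus 3 SD, cut at about 15% in these data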;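 note: 0% = median of all compound wells on the plate and 100% = blocking peptide control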
PLCg1 inh = blocks human PLC-gamma1 enzyme activity; P19174; purified PLC-gamma1, fluorogenic substrate, fluorescence; inhibition, % at 12.2 µM; 370,000 compounds, 0.84% hits; AID 720700; in the data active = inhibition above about 9.5%
ADAM10 confirm = confirmation of inhibitors of human ADAM10; shares compounds with ADAM10 inh; inhibition, % at 6.95 µM; ADAM10 QFRET peptide cleavage, EDANS fluorescence; 2,100 compounds, 1% hits;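 active = inhibition above about 20% chosen separately for each screening run, limit read from the data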;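 note: 0% = DMSO wells and 100% = marimastat wells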
ADAM17 counter = counter-screen for ADAM10 exosite inhibitors: inhibitors of human ADAM17. shares compounds with ADAM10 inh. ADAM17 QFRET peptide cleavage, EDANS fluorescence. inhibition, % at 6.95 µM. 2,100 compounds, 0.5% hits;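 active = mean triplicate inhibition above the solvent-only control wells' mean plus 3 SD, cut at about 12% in these data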;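 note: 0% = DMSO wells and 100% = marimastat wells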
ADAM10 counter = ADAM10 inhibition, counter-screen for ADAM17 exosite hits; shares compounds with ADAM17 inh; recombinant ADAM10, EDANS/DABCYL FRET peptide cleavage, 3 h; inhibition, % at 6.95 µM; 2,900 compounds, 47% hits; AID 743256;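 active = mean inhibition over the triplicate runs exceeds the activity threshold set in the earlier primary screen, cut at about 20% in these data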;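 note: 0% = DMSO wells and 100% = marimastat wells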
ADAM17 confirm = human ADAM17 inhibition, confirmation; shares compounds with ADAM17 inh; recombinant ADAM17, EDANS/DABCYL QFRET peptide cleavage; inhibition, % at 6.95 µM; 2,900 compounds, 65% hits;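 active = mean inhibition across replicates above the hit cutoff set in the primary screen, cut at about 8.5% in these data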;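 note: 0% = DMSO wells and 100% = marimastat wells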
Numbers without * were called inactive.

Results for O=C(N/N=C/c1ccc(OC(F)F)cc1)c1ccc(Br)cc1 ?
DDE Tn7 FP inh: 6.6; PLC-beta3 inh: -9.9; ADAM10 inh: -1.7; ADAM17 inh: -6.0; Tn6 DDE FP: -0.3; PLCg1 inh: -9.5

What do the screens show for `CC(=O)Nc1cccc(-c2ccnc3c2CC(C)(C(=O)Nc2cccc(Oc4ccccc4)c2)O3)c1` (centres undefined)?
DDE Tn7 FP inh: -2.6; PLC-beta3 inh: -0.7; ADAM10 inh: 25.3*; ADAM17 inh: 9.6*; Tn6 DDE FP: 0.3; PLCg1 inh: 0.5; ADAM10 confirm: 8.3; ADAM17 counter: 2.8; ADAM10 counter: 20.4*; ADAM17 confirm: 14.9*

What do the screens show for `COc1cccc(Cn2c(NCc3cccnc3)nc3c2c(=O)n(C)c(=O)n3C)c1`?
DDE Tn7 FP inh: 2.5; PLC-beta3 inh: 2.8; ADAM10 inh: -4.2; ADAM17 inh: -1.4; Tn6 DDE FP: -0.8; PLCg1 inh: 2.9

What do the screens show for `O=C(COc1ccc(/C=N/NS(=O)(=O)c2ccccc2)cc1)NCc1ccccc1`?
DDE Tn7 FP inh: -7.2; PLC-beta3 inh: 1.8; ADAM10 inh: 3.9; ADAM17 inh: -0.7; Tn6 DDE FP: -7.9; PLCg1 inh: 4.7

How did Cc1ccc(C)c(Nc2nc3ccccc3[nH]2)c1 do in these assays?
DDE Tn7 FP inh: 7.2; PLC-beta3 inh: -7.6; ADAM10 inh: 5.8; ADAM17 inh: -3.3; Tn6 DDE FP: -3.0; PLCg1 inh: -1.4

Results for OC(c1ccc(Cl)c(F)c1)c1ncc(-c2ccccc2C(F)(F)F)[nH]1 (centres undefined) ?
DDE Tn7 FP inh: -7.1; PLC-beta3 inh: 5.4; ADAM10 inh: 6.1; ADAM17 inh: 6.8; Tn6 DDE FP: -5.8; PLCg1 inh: 4.5

Results for C[C@@H]1CN([C@H](C)CO)S(=O)(=O)c2ccc(C#Cc3ccccc3)cc2O[C@H]1CN(C)C(=O)Nc1ccc2c(c1)OCO2 ?
DDE Tn7 FP inh: -2.2; PLC-beta3 inh: -18.7; ADAM10 inh: 20.2*; ADAM17 inh: 5.7; Tn6 DDE FP: -3.2; PLCg1 inh: -13.6; ADAM10 confirm: 9.4; ADAM17 counter: 3.5

What do the screens show for `CC(NS(=O)(=O)OCC(Cl)(Cl)Cl)c1ccc(C(C)(C)C)cc1` (centres undefined)?
DDE Tn7 FP inh: -0.9; PLC-beta3 inh: 8.9; ADAM10 inh: 31.0*; ADAM17 inh: 14.6*; Tn6 DDE FP: -3.5; PLCg1 inh: 1.9; ADAM10 confirm: 9.2; ADAM17 counter: 3.0; ADAM10 counter: 45.4*; ADAM17 confirm: 22.1*

Results for Cn1nc(C(C)(C)C)cc1C(=O)N1CCCCC1c1cc(C(=O)Nc2ccc(F)c(Cl)c2)no1 (centres undefined) ?
DDE Tn7 FP inh: 0.6; PLC-beta3 inh: -2.9; ADAM10 inh: 20.2*; ADAM17 inh: 11.9*; Tn6 DDE FP: 2.7; PLCg1 inh: 1.4; ADAM10 confirm: 5.1; ADAM17 counter: 1.6; ADAM10 counter: 20.5*; ADAM17 confirm: 12.0*

Results for COc1ccc(OC)c(S(=O)(=O)N2CCCC(C(=O)Nc3c(C)n(C)n(-c4ccccc4)c3=O)C2)c1 (centres undefined) ?
DDE Tn7 FP inh: 0.1; PLC-beta3 inh: 1.7; ADAM10 inh: -1.0; ADAM17 inh: -0.7; Tn6 DDE FP: 0.1; PLCg1 inh: 2.9

Results for CC(NC(=O)COC(=O)c1cc(NS(=O)(=O)c2ccc(Cl)c([N+](=O)[O-])c2)ccc1O)C1CC2CCC1C2 (centres undefined) ?
DDE Tn7 FP inh: 6.0; PLC-beta3 inh: 1.7; ADAM10 inh: 22.2*; ADAM17 inh: 8.8*; Tn6 DDE FP: -0.1; PLCg1 inh: -2.2; ADAM10 confirm: 9.1; ADAM17 counter: 1.7; ADAM10 counter: 38.1*; ADAM17 confirm: 17.1*

Results for Cc1ccc(SCCNC(=O)c2ccc(C)c(S(=O)(=O)Nc3cccc(C)c3)c2)cc1 ?
DDE Tn7 FP inh: -1.0; PLC-beta3 inh: 1.1; ADAM10 inh: 27.0*; ADAM17 inh: 12.0*; Tn6 DDE FP: 3.1; PLCg1 inh: 1.5; ADAM10 confirm: 6.9; ADAM17 counter: 3.0; ADAM10 counter: 30.4*; ADAM17 confirm: 17.2*

Results for COc1ccc(-c2n[nH]c(C)c2-c2cnn(-c3ccccc3)c2)c(O)c1 ?
DDE Tn7 FP inh: -7.8; PLC-beta3 inh: 1.1; ADAM10 inh: 29.8*; ADAM17 inh: 14.9*; Tn6 DDE FP: -13.1; PLCg1 inh: 2.5; ADAM10 confirm: 3.2; ADAM17 counter: 1.3; ADAM10 counter: 23.0*; ADAM17 confirm: 13.6*

Results for Fc1ccccc1-c1n[nH]c(=S)n1N=Cc1ccc(OCc2ccccc2)cc1 ?
DDE Tn7 FP inh: 2.2; PLC-beta3 inh: -6.3; ADAM10 inh: 24.9*; ADAM17 inh: 8.2; Tn6 DDE FP: 9.2; PLCg1 inh: -6.0; ADAM10 confirm: 6.3; ADAM17 counter: 1.7

What do the screens show for `COC(=O)[C@]12C[C@H](CC(=O)NCc3cccc4ccccc34)C(=O)N(Cc3ccco3)C1=C[C@H](C(C)C)O[C@@H]2C1CC1`?
DDE Tn7 FP inh: 1.4; PLC-beta3 inh: 1.2; ADAM10 inh: 12.3; ADAM17 inh: 7.0; Tn6 DDE FP: 0.5; PLCg1 inh: 2.7

How did CCCCCCCCCCSc1n[nH]c(N)n1 do in these assays?
DDE Tn7 FP inh: -2.5; PLC-beta3 inh: 6.6; ADAM10 inh: 45.1*; ADAM17 inh: 18.9*; Tn6 DDE FP: 1.7; PLCg1 inh: 6.7; ADAM10 confirm: 1.6; ADAM17 counter: 1.1; ADAM10 counter: 17.5; ADAM17 confirm: 10.1*

Bioassay records deposited in PubChem by The Scripps Research Institute Molecular Screening Center.
